Reference: ChEMBL document CHEMBL1151261, “Antineoplastic agents. 509: synthesis of fluorcombstatin phosphate and related 3-halostilbenes(1)” (J Nat Prod, 2005)
pIC50: −log10 of the molar value. Values after ≈ are worked out from the molar mass of the structure shown. Active and inactive are the calls of the source. The calls are words filed in the database; no cut-off is given here.

Assays:
[1] = tested on: KM-20L2; assay: Cytotoxicity against human KM20L2 cells after 48 hrs by sulforhodamine B assay; format: functional; conditions: KM-20L2, 48 h
Outline: (§1)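 Human tumor lines exposed to compound for 48 h, then fixed with trichloroacetic acid and stained with sulforhodamine B (NCI standard protocol); optical density read on a microplate reader. GI50 is the concentration giving a 50% reduction in net protein increase, calculated from optical density data.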

[2] = tested on: DU-145; assay: Cytotoxicity against human DU145 cells after 48 hrs by sulforhodamine B assay; format: functional; conditions: DU-145, 48 h; outline: as §1
[3] = Displacement of [3H]colchicine from tubulin
Outline: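 [3H]colchicine binding with 1.0 μM tubulin, 5.0 μM [3H]colchicine and inhibitor at 1.0 μM.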

[4] = tested on: BXPC-3; assay: Cytotoxicity against human BxPC3 cells after 48 hrs by sulforhodamine B assay; format: functional; conditions: BXPC-3, 48 h; outline: as §1
[5] = tested on: SF-268; assay: Cytotoxicity against human SF268 cells after 48 hrs by sulforhodamine B assay; format: functional; conditions: SF-268, 48 h; outline: as §1
[6] = tested on: NCI-H460; assay: Cytotoxicity against human NCI-H460 cells after 48 hrs by sulforhodamine B assay; format: functional; conditions: NCI-H460, 48 h; outline: as §1
[7] = tested on: P388; assay: Cytotoxicity against mouse P388 cells after 48 hrs by Coulter particle counting; conditions: P388, 48 h, read-out: ED50 (the source's name)
[8] = tested on: MCF7; assay: Cytotoxicity against human MCF7 cells after 48 hrs by sulforhodamine B assay; format: functional; conditions: MCF7, 48 h; outline: as §1
[9] = tested on: Neisseria gonorrhoeae; assay: Antimicrobial activity against Neisseria gonorrhoeae ATCC 49226 after 24 hrs by broth microdilution assay; format: functional; conditions: ATCC 49226, 24 h
Outline: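 Neisseria tested by NCCLS broth microdilution in gonococcal typing broth. Final inoculum about 5×10^5 CFU/mL; 2-fold compound dilutions from DMSO; DMSO turbidity control; 37 °C with 5% CO₂ without agitation, 24 h. MIC = lowest concentration with no visible growth.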

[10] = tested on: Stenotrophomonas maltophilia; assay: Antimicrobial activity against Stenotrophomonas maltophilia ATCC 13637 at 64 ug/mL after 24 hrs by broth microdilution assay; format: functional, organism-based
Outline: (§2)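 NCCLS bacterial broth microdilution (M7-A5). Overnight colonies diluted to about 5×10^5 CFU/mL final; 2-fold compound dilutions (DMSO stock) in cation-adjusted Mueller Hinton II broth; DMSO turbidity control; 35 °C without agitation, 24 h. MIC = lowest concentration with optically clear wells.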

[11] = tested on: Streptococcus pneumoniae; assay: Antimicrobial activity against Streptococcus pneumoniae ATCC 6303 at 64 ug/mL after 24 hrs by broth microdilution assay; format: functional, organism-based
Outline: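 Streptococcus tested by NCCLS broth microdilution in cation-adjusted MHII broth with 3% lysed horse blood. Final inoculum about 5×10^5 CFU/mL; 2-fold compound dilutions from DMSO; DMSO turbidity control; 35 °C without agitation, 24 h. MIC = lowest concentration with no visible growth.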

[12] = tested on: Escherichia coli; assay: Antimicrobial activity against Escherichia coli ATCC 25922 at 64 ug/mL after 24 hrs by broth microdilution assay; format: functional, organism-based; outline: as §2
[13] = tested on: Cryptococcus neoformans; assay: Antimicrobial activity against Cryptococcus neoformans ATCC 90112 at 64 ug/mL after 72 hrs by broth microdilution assay; format: functional, organism-based
Outline: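 Yeast NCCLS broth microdilution (M27-A). Inoculum 0.5 to 2.5×10^3 CFU/mL; 2-fold dilutions in 0.165 M MOPS-buffered RPMI 1640, pH 7.0; compound from DMSO, DMSO-only turbidity control; 35 °C without agitation; read at 72 h (Cryptococcus). MIC = lowest concentration giving no visible growth.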

[14] = tested on: Staphylococcus aureus; assay: Antimicrobial activity against Staphylococcus aureus ATCC 29213 at 64 ug/mL after 24 hrs by broth microdilution assay; format: functional, organism-based; outline: as §2
[15] = Inhibition of tubulin polymerization
Outline: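 Turbidimetry at 350 nm. Compound at varying concentrations preincubated with 10 μM (1.0 mg/mL) purified tubulin, chilled on ice, then 0.4 mM GTP added and polymerization followed at 30 °C. Extent of polymerization at 20 min measured.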

[16] = tested on: Enterobacter cloacae; assay: Antimicrobial activity against Enterobacter cloacae ATCC 13047 at 64 ug/mL after 24 hrs by broth microdilution assay; format: functional, organism-based; outline: as §2
[17] = tested on: Candida albicans; assay: Antimicrobial activity against Candida albicans ATCC 90028 at 64 ug/mL after 48 hrs by broth microdilution assay; format: functional, organism-based
Outline: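 Yeast NCCLS broth microdilution (M27-A). Inoculum 0.5 to 2.5×10^3 CFU/mL; 2-fold dilutions in 0.165 M MOPS-buffered RPMI 1640, pH 7.0; compound from DMSO, DMSO-only turbidity control; 35 °C without agitation; read at 48 h (Candida). MIC = lowest concentration giving no visible growth.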

[18] = tested on: Enterococcus faecalis; assay: Antimicrobial activity against Enterococcus faecalis ATCC 29212 at 64 ug/mL after 24 hrs by broth microdilution assay; format: functional, organism-based; outline: as §2
[19] = tested on: Micrococcus luteus; assay: Antimicrobial activity against Micrococcus luteus Presque Isle 456 after 24 hrs by broth microdilution assay; format: functional; outline: as §2

Compound: COc1ccc(/C=C\c2cc(OC)c(OC)c(OC)c2)cc1O [COMBRETASTATIN A4]
- GI50 [1]: 0.061 µg/mL (≈ 0.193 µM)
- GI50 [2]: 0.0008 µg/mL (≈ 0.00253 µM)
- Activity [3]: 81%
- GI50 [4]: 0.39 µg/mL (≈ 1.23 µM)
- GI50 [5]: < 0.001 µg/mL
- GI50 [6]: 0.0006 µg/mL (≈ 0.0019 µM)
- EC50 [7]: 0.0003 µg/mL (≈ 0.000948 µM)

Compound: C1COCCN1.C1COCCN1.COc1ccc(/C=C\c2cc(F)c(OC)c(OC)c2)cc1OP(=O)(O)O
- GI50 [8]: 0.0079 µg/mL
- GI50 [1]: > 1 µg/mL
- GI50 [2]: 0.0046 µg/mL
- GI50 [4]: 0.73 µg/mL
- GI50 [5]: 0.0087 µg/mL
- GI50 [6]: 0.005 µg/mL
- EC50 [7]: 0.015 µg/mL

Compound: COc1ccc(/C=C/c2cc(O)c(OC)c(OC)c2)cc1[N+](=O)[O-]
- GI50 [8]: 0.56 µg/mL (≈ 1.69 µM)
- GI50 [1]: 1.2 µg/mL (≈ 3.62 µM)
- GI50 [2]: 0.36 µg/mL (≈ 1.09 µM)
- GI50 [4]: 1.1 µg/mL (≈ 3.32 µM)
- GI50 [5]: 0.41 µg/mL (≈ 1.24 µM)
- GI50 [6]: 0.25 µg/mL (≈ 0.755 µM)
- EC50 [7]: 0.224 µg/mL (≈ 0.676 µM)

Compound: COc1ccc(/C=C\c2cc(F)c(OC)c(OC)c2)cc1OP(=O)([O-])[O-].[Na+].[Na+]
- GI50 [8]: 0.0044 µg/mL
- GI50 [1]: 1.5 µg/mL
- GI50 [2]: 0.0036 µg/mL
- GI50 [4]: 0.59 µg/mL
- GI50 [5]: 0.0051 µg/mL
- GI50 [6]: 0.0094 µg/mL
- MIC [9]: 16 µg/mL
- EC50 [7]: 0.0298 µg/mL

Compound: COc1ccc(/C=C\c2cc(OC)c(OC)c(OC)c2)c(O)c1O [COMBRETASTATIN A-1]
- GI50 [1]: 0.061 µg/mL (≈ 0.184 µM)
- GI50 [2]: 0.17 µg/mL (≈ 0.512 µM)
- GI50 [4]: 4.4 µg/mL (≈ 13.2 µM)
- GI50 [6]: 0.74 µg/mL (≈ 2.23 µM)
- EC50 [7]: 0.251 µg/mL (≈ 0.755 µM)

Compound: COc1ccc(/C=C\c2cc(Br)c(OC)c(OC)c2)cc1O
- Activity [10]: inactive
- GI50 [8]: 0.00046 µg/mL (≈ 0.00126 µM)
- GI50 [1]: 0.59 µg/mL (≈ 1.62 µM)
- GI50 [2]: 0.00082 µg/mL (≈ 0.00225 µM)
- Activity [11]: inactive
- Activity [12]: inactive
- Activity [3]: 89%
- Activity [13]: inactive
- Activity [14]: inactive
- GI50 [4]: 0.64 µg/mL (≈ 1.75 µM)
- GI50 [5]: 0.0005 µg/mL (≈ 0.00137 µM)
- pIC50 [15]: 5.82
- GI50 [6]: 0.00038 µg/mL (≈ 0.00104 µM)
- Activity [16]: inactive
- Activity [17]: inactive
- MIC [9]: 32 µg/mL (≈ 87.6 µM)
- Activity [18]: inactive
- MIC [19]: 32 µg/mL (≈ 87.6 µM)
- EC50 [7]: 0.0021 µg/mL (≈ 0.00575 µM)

Compound: COc1ccc(/C=C\c2cc(O)c(OC)c(OC)c2)cc1[N+](=O)[O-]
- GI50 [8]: 0.49 µg/mL (≈ 1.48 µM)
- GI50 [1]: 1.8 µg/mL (≈ 5.43 µM)
- GI50 [2]: 0.39 µg/mL (≈ 1.18 µM)
- GI50 [4]: 2.5 µg/mL (≈ 7.55 µM)
- GI50 [5]: 0.62 µg/mL (≈ 1.87 µM)
- GI50 [6]: 0.31 µg/mL (≈ 0.936 µM)
- EC50 [7]: 0.402 µg/mL (≈ 1.21 µM)

Compound: COc1cc(/C=C\c2ccc(OC)c(OP(=O)([O-])[O-])c2OP(=O)([O-])[O-])cc(OC)c1OC.[Na+].[Na+].[Na+].[Na+]
- GI50 [8]: 0.024 µg/mL
- GI50 [1]: 0.53 µg/mL
- GI50 [2]: 0.034 µg/mL
- GI50 [4]: 1.5 µg/mL
- GI50 [5]: 0.036 µg/mL
- GI50 [6]: 0.038 µg/mL
- EC50 [7]: < 0.01 µg/mL

Compound: COc1ccc(/C=C/c2cc(OC)c(OC)c(O[Si](C)(C)C(C)(C)C)c2)cc1[N+](=O)[O-]
- GI50 [8]: 3.2 µg/mL (≈ 7.18 µM)
- GI50 [1]: > 10 µg/mL
- GI50 [2]: 2.8 µg/mL (≈ 6.28 µM)
- GI50 [4]: > 10 µg/mL
- GI50 [5]: 4.1 µg/mL (≈ 9.2 µM)
- GI50 [6]: 2.9 µg/mL (≈ 6.51 µM)
- EC50 [7]: 2.22 µg/mL (≈ 4.98 µM)

Compound: COc1ccc(/C=C\c2cc(Br)c(OC)c(OC)c2)cc1OP(=O)([O-])[O-].[Cs+].[Cs+]
- GI50 [8]: 0.0044 µg/mL
- GI50 [1]: 0.48 µg/mL
- GI50 [2]: 0.0079 µg/mL
- GI50 [4]: 0.15 µg/mL
- GI50 [5]: 0.0064 µg/mL
- GI50 [6]: 0.0066 µg/mL
- EC50 [7]: < 0.01 µg/mL

Compound: COc1ccc(/C=C\c2cc(OC)c(OC)c(OC)c2)cc1OP(=O)([O-])[O-].[Na+].[Na+] [FOSBRETABULIN DISODIUM]
- GI50 [1]: 0.034 µg/mL
- GI50 [5]: 0.036 µg/mL
- GI50 [6]: 0.029 µg/mL
- EC50 [7]: 0.0004 µg/mL

Compound: COc1ccc(/C=C\c2cc(F)c(OC)c(OC)c2)cc1OP(=O)([O-])[O-].[Li+].[Li+]
- GI50 [8]: 0.0038 µg/mL
- GI50 [1]: > 1 µg/mL
- GI50 [2]: 0.0043 µg/mL
- GI50 [4]: 0.49 µg/mL
- GI50 [5]: 0.004 µg/mL
- GI50 [6]: 0.0039 µg/mL
- EC50 [7]: 0.019 µg/mL

Compound: COc1ccc(/C=C\c2cc(Br)c(OC)c(OC)c2)cc1OP(=O)([O-])[O-].[Li+].[Li+]
- GI50 [8]: 0.0039 µg/mL
- GI50 [1]: 0.11 µg/mL
- GI50 [2]: 0.0066 µg/mL
- GI50 [4]: 0.13 µg/mL
- GI50 [5]: 0.003 µg/mL
- GI50 [6]: 0.0026 µg/mL
- EC50 [7]: < 0.01 µg/mL
